Results from ChEMBL document CHEMBL2169766 (J Med Chem, 2012).

Key:
[1] = biological target: T1, 5-hydroxytryptamine receptor 3A (Homo sapiens, UniProt P46098); experiment: Displacement of [3H]granisetron from 5HT3A receptor expressed in HEK293 cells after 24 hrs by scintillation counting in presence of quipazine; format: cell-based
T1 sequence (P46098 whole entry): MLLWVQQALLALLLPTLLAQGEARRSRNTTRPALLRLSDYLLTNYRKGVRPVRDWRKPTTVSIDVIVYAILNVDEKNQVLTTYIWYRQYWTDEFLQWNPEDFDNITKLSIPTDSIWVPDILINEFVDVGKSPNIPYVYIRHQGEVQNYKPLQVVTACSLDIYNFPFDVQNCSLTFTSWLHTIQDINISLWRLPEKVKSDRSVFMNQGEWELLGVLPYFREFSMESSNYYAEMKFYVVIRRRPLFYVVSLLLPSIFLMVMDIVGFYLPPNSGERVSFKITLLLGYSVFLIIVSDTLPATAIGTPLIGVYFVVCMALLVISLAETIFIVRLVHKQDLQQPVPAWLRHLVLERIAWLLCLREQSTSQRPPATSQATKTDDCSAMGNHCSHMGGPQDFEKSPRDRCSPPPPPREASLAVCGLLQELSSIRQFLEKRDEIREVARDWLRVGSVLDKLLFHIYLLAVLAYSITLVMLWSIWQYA
Procedure, shortened: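 Nonspecific binding defined with 1 mM quipazine. At least 24 h at 4 °C, GF/B filtration (0.3% PEI presoaked), scintillation counting. Hill-equation fit; Ki from IC50 via Cheng-Prusoff. At least three separate transfection plates.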

[2] = biological target: GABA-A receptor; alpha-1/beta-2/gamma-2 (Homo sapiens) (UniProt P14867+P47870+P18507); experiment: Displacement of [3H]muscimol from recombinant human GABAA alpha1beta2gamma2 receptor expressed in CHO cells at 0.1 uM after 120 mins; format: cell-based
Procedure, shortened: (§1)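 Single-point radioligand competition binding at an external contract lab. Reported as percent inhibition of control specific binding: 100 − (measured specific binding / control specific binding) × 100.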

[3] = biological target: 5-hydroxytryptamine receptor 7 (Homo sapiens) (UniProt P34969); experiment: Displacement of [3H]LSD from recombinant human 5HT7 receptor expressed in CHO cells at 0.1 uM after 120 mins; format: cell-based; procedure, shortened: as §1
Sequence of 5-hydroxytryptamine receptor 7 (Homo sapiens) (P34969 whole entry): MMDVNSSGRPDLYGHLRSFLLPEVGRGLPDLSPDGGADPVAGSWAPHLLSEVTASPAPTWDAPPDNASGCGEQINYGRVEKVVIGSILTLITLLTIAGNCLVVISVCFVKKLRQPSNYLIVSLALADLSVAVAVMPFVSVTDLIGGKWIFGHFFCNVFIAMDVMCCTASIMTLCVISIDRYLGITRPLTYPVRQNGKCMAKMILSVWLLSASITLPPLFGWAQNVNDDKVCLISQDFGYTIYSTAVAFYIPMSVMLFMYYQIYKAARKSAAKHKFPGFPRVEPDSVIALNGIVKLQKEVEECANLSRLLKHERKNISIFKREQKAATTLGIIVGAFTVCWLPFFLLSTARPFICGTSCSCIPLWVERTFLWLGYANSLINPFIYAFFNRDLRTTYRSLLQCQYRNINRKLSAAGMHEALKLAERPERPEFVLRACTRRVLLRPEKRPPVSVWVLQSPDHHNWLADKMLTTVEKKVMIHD

HEK293 [4] = experiment: Selectivity ratio for recombinant human 5HT2C receptor expressed in HEK-293 to 5HT3A receptor expressed in HEK293 cells; format: cell-based
[5] = biological target: 5-hydroxytryptamine receptor 4 (Homo sapiens) (UniProt Q13639); experiment: Displacement of [3H]GR113808 from recombinant human 5HT4E receptor expressed in CHO cells at 0.1 uM after 60 mins; format: cell-based; procedure, shortened: as §1
Sequence of 5-hydroxytryptamine receptor 4 (Homo sapiens) (Q13639 whole entry): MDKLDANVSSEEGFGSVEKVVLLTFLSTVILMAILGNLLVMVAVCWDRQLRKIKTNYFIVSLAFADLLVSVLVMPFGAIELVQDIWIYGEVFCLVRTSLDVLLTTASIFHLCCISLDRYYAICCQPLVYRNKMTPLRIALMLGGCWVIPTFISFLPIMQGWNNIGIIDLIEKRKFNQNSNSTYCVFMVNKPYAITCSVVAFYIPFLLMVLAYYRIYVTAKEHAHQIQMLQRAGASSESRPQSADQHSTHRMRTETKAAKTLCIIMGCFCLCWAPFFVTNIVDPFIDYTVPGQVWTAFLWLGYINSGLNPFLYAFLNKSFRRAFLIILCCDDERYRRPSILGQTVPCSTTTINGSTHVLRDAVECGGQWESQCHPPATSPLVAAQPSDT

[6] = biological target: Neuronal acetylcholine receptor; alpha4/beta2 (Homo sapiens) (UniProt P17787+P43681); experiment: Displacement of [3H]cytisine from recombinant human nACH alpha4beta2 receptor expressed in SH-SY5Y cells at 0.1 uM after 120 mins; format: cell-based; procedure, shortened: as §1
HEK293 [7] = experiment: Selectivity ratio for recombinant human 5HT4E receptor expressed in CHO cells to 5HT3A receptor expressed in HEK293 cells; format: cell-based
[8] = biological target: T2, 5-hydroxytryptamine receptor 2C (Homo sapiens) (UniProt P28335); experiment: Displacement of [125I] +/- DOI from recombinant human 5HT2C receptor expressed in HEK-293 cells at 0.1 uM after 60 mins; format: cell-based; conditions: HEK293; procedure, shortened: as §1
T2 sequence (whole entry): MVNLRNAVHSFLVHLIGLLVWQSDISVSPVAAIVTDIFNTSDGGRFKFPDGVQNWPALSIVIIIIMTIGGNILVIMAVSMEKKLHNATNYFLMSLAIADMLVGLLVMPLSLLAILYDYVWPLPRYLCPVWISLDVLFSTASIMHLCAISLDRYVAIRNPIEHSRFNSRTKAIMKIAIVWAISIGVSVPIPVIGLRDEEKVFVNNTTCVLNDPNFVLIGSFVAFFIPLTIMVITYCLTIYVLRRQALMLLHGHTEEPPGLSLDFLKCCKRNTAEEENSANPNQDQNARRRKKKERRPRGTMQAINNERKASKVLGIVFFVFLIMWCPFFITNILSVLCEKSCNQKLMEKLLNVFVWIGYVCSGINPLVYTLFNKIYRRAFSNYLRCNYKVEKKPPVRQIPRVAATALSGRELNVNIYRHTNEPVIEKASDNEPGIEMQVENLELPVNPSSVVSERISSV

HEK293 [9] = experiment: Selectivity ratio for 5HT1B receptor in rat cerebral cortex to 5HT3A receptor expressed in HEK293 cells; format: cell-based
[10] = biological target: T3, 5-hydroxytryptamine receptor 1A (Homo sapiens) (UniProt P08908); experiment: Displacement of [3H]8-OH-DPAT from recombinant human 5HT1A receptor expressed in HEK-293 cells at 0.1 uM after 60 mins; format: cell-based; conditions: HEK293; procedure, shortened: as §1
T3 sequence (whole entry): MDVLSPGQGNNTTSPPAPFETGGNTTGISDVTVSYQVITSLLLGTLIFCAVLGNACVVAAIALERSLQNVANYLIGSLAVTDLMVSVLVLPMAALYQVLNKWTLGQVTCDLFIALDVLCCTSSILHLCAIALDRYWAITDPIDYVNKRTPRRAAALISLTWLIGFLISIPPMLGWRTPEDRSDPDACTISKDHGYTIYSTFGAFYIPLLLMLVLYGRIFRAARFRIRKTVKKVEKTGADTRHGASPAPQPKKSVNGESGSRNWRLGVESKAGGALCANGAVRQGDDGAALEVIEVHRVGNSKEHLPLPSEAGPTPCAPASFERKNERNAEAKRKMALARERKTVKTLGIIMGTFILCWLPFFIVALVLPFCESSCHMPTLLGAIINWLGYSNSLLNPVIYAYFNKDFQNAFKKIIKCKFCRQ

HEK293 [11] = experiment: Selectivity ratio for recombinant human 5HT7 receptor expressed in CHO cells to 5HT3A receptor expressed in HEK293 cells; format: cell-based
HEK293 [12] = experiment: Selectivity ratio for glycine receptor in rat spinal cord to 5HT3A receptor expressed in HEK293 cells; format: cell-based
HEK293 [13] = experiment: Selectivity ratio for recombinant human 5HT2A receptor expressed in HEK-293 cells to 5HT3A receptor expressed in HEK293 cells; format: cell-based
HEK293 [14] = experiment: Selectivity ratio for recombinant human nACH alpha7 receptor expressed in HEK-293 cells to 5HT3A receptor expressed in HEK293 cells; format: cell-based
[15] = biological target: 5-hydroxytryptamine receptor 6 (Homo sapiens) (UniProt P50406); experiment: Displacement of [3H]LSD from recombinant human 5HT6 receptor expressed in CHO cells at 0.1 uM after 120 mins; format: cell-based; procedure, shortened: as §1
Sequence of 5-hydroxytryptamine receptor 6 (Homo sapiens) (P50406 whole entry): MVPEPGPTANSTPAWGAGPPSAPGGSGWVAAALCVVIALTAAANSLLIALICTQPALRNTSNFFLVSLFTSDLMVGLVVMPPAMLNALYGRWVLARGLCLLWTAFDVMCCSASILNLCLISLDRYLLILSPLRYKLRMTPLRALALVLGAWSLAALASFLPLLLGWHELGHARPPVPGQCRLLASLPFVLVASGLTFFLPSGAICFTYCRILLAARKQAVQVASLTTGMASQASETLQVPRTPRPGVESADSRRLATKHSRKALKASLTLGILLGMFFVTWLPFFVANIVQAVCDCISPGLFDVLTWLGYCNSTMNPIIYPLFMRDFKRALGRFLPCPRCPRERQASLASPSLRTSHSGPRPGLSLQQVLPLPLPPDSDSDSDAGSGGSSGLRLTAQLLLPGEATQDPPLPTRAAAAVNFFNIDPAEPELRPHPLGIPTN

HEK293 [16] = experiment: Selectivity ratio for recombinant human nACH alpha4beta2 receptor expressed in SH-SY5Y cells to 5HT3A receptor expressed in HEK293 cells; format: cell-based
HEK293 [17] = experiment: Selectivity ratio for recombinant human 5HT1A receptor expressed in HEK-293 to 5HT3A receptor expressed in HEK293 cells; format: cell-based
[18] = biological target: 5-hydroxytryptamine receptor 1D (Rattus norvegicus) (UniProt P28565); experiment: Displacement of [3H]serotonin from recombinant rat 5HT1D receptor expressed in CHO cells at 0.1 uM after 60 mins; format: cell-based; procedure, shortened: as §1
Sequence of 5-hydroxytryptamine receptor 1D (Rattus norvegicus) (P28565 whole entry): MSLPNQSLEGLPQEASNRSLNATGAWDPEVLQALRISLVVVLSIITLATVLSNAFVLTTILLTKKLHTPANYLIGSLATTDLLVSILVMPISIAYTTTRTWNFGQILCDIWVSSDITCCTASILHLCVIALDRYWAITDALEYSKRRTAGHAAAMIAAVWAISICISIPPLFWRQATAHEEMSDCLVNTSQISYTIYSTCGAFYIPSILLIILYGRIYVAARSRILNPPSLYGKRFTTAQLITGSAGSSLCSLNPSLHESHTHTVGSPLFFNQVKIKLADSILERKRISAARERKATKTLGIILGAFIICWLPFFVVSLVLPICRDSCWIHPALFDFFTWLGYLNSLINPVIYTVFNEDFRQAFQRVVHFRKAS

HEK293 [19] = experiment: Selectivity ratio for recombinant human GABAA alpha1beta2gamma2 receptor expressed in CHO cells to 5HT3A receptor expressed in HEK293 cells; format: cell-based
[20] = biological target: 5-hydroxytryptamine receptor 2B (Homo sapiens) (UniProt P41595); experiment: Displacement of [125I] +/- DOI from recombinant human 5HT2B receptor expressed in CHO cells at 0.1 uM after 60 mins; format: cell-based; procedure, shortened: as §1
Sequence of 5-hydroxytryptamine receptor 2B (Homo sapiens) (P41595 whole entry): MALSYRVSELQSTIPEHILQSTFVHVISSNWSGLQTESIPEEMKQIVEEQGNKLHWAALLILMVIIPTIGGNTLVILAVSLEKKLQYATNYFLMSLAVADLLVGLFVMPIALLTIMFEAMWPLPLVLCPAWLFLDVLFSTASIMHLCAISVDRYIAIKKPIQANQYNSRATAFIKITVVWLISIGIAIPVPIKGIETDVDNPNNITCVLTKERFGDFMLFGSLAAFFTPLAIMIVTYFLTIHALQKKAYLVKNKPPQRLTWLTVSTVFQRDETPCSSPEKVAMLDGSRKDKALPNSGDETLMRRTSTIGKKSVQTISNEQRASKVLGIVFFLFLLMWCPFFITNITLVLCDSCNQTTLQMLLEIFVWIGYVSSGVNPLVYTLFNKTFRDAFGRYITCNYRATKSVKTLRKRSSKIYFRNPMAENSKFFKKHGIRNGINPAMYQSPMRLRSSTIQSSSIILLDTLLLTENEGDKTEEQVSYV

[21] = biological target: Neuronal acetylcholine receptor subunit alpha-7 (Homo sapiens) (UniProt P36544); experiment: Displacement of [3H]epibatidine from recombinant human nACH alpha7 receptor expressed in HEK-293 cells at 0.1 uM after 120 mins; format: cell-based; conditions: HEK293
Sequence of Neuronal acetylcholine receptor subunit alpha-7 (Homo sapiens) (P36544 whole entry): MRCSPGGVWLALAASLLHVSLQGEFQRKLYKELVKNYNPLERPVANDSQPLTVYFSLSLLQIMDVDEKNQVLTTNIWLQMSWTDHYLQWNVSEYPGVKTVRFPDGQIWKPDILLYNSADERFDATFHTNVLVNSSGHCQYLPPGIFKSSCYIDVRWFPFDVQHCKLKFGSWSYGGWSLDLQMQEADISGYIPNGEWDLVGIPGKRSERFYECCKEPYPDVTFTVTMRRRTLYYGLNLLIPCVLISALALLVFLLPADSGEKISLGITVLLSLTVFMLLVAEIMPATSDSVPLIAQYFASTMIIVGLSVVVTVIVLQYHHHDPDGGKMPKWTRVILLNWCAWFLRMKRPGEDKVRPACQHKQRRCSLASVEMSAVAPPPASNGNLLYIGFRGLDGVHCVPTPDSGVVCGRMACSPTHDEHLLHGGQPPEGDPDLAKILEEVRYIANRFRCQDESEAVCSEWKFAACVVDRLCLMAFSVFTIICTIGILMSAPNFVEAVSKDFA

HEK293 [22] = experiment: Selectivity ratio for recombinant human 5HT6 receptor expressed in CHO cells to 5HT3A receptor expressed in HEK293 cells; format: cell-based
Rattus norvegicus = organism: Rattus norvegicus; experiment: Displacement of [3H]strychnine from glycine receptor in rat spinal cord at 0.1 uM after 15 mins; procedure, shortened: as §1
[23] = biological target: 5-hydroxytryptamine receptor 1B (Rattus norvegicus) (UniProt P28564); experiment: Displacement of [125I] CYP from 5HT1B receptor in rat cerebral cortex at 0.1 uM after 120 mins; format: tissue-based; procedure, shortened: as §1
Sequence of 5-hydroxytryptamine receptor 1B (Rattus norvegicus) (P28564 whole entry): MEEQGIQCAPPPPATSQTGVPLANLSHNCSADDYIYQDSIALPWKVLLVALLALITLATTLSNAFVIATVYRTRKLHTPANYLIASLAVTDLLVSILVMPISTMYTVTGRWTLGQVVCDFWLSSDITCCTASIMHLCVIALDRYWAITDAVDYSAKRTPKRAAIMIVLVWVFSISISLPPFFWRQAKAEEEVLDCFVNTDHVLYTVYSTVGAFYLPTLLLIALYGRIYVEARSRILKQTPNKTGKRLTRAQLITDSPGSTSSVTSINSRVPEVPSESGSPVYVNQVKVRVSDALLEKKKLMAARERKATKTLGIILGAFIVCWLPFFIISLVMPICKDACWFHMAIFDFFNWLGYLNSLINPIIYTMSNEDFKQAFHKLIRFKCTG

[24] = biological target: 5-hydroxytryptamine receptor 2A (Homo sapiens) (UniProt P28223); experiment: Displacement of [125I] +/- DOI from recombinant human 5HT2A receptor expressed in HEK-293 cells at 0.1 uM after 60 mins; format: cell-based; conditions: HEK293; procedure, shortened: as §1
Sequence of 5-hydroxytryptamine receptor 2A (Homo sapiens) (P28223 whole entry): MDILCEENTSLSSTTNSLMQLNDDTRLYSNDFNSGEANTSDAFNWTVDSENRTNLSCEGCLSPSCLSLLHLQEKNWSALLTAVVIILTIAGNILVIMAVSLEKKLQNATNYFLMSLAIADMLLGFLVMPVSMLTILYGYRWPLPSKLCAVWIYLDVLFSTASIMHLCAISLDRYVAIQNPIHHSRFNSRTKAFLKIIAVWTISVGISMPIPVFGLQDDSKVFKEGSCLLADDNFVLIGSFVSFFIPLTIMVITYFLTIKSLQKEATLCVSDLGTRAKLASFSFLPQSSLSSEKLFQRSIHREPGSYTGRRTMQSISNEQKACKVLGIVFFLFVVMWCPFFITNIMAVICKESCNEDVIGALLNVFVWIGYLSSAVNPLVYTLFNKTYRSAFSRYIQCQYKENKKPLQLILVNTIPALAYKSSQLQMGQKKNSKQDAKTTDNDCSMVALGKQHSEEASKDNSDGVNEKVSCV

HEK293 [25] = experiment: Selectivity ratio for recombinant human 5HT2C receptor expressed in HEK-293 cells to 5HT3A receptor expressed in HEK293 cells; format: cell-based
HEK293 [26] = experiment: Selectivity ratio for recombinant rat 5HT1D receptor expressed in CHO cells to 5HT3A receptor expressed in HEK293 cells; format: cell-based

Compound CN1CCN(c2nc(N)c3cc(Cl)ccc3n2)CC1 has a Ki [1] of 12 nM.

Compound CNc1nc(N2CC(N(C)C)C2)nc2ccc(Cl)cc12 has a Ki [1] of 468 nM.

Work on CN1CCN(c2cnc3ccccc3n2)CC1 yielded a Ki [1] of 4.68 nM.

In the case of CNc1cc(N2CCN(C)CC2)nc2ccccc12, the Ki [1] is reported as 13.5 nM.

Work on CN1CCN(c2cc3ccccc3c(N)n2)CC1 yielded a Ki [1] of 219 nM.

Work on CNc1nc(N2CC3CCCNC3C2)nc2ccc(Cl)cc12 (stereo not drawn) yielded a Ki [1] of 3550 nM.

CN1CCN(c2nc(O)c3cc(Cl)ccc3n2)CC1 gave a Ki [1] of 575 nM.

CNc1nc(NCCC2CCN(C)C2)nc2ccc(Cl)cc12 (stereo not drawn) was tested, and the Ki [1] was 11700 nM.

CN1CCN(c2ccc3ccccc3n2)CC1 showed a Ki [1] of 0.457 nM.

With CN1CCN(c2nc(N)c3ccccc3n2)CC1 the inhibition [2] was < 15%, the inhibition [3] was < 15% and the Ki [1] was 0.0513 nM. The Selectivity ratio (HEK293 [4]) was 1000, the inhibition [5] was < 15% and the inhibition [6] was < 15%. For the same compound, the Selectivity ratio (HEK293 [7]) was 1000, the inhibition [8] was < 15% and the Selectivity ratio (HEK293 [9]) was 1000. The inhibition [10] was < 15%, the Selectivity ratio (HEK293 [11]) was 1000 and the Selectivity ratio (HEK293 [12]) was 1000. For the same compound, the Selectivity ratio (HEK293 [13]) was 1000, the Selectivity ratio (HEK293 [14]) was 1000 and the inhibition [15] was < 15%. The Selectivity ratio (HEK293 [16]) was 1000, the Selectivity ratio (HEK293 [17]) was 1000 and the inhibition [18] was < 15%. It also gave a Selectivity ratio (HEK293 [19]) of 1000, an inhibition [20] of 43% and an inhibition [21] of 31%. The Selectivity ratio (HEK293 [22]) was 1000, the inhibition (Rattus norvegicus) was < 15% and the inhibition [23] was < 15%. The inhibition [24] was < 15%, the Selectivity ratio (HEK293 [25]) was 1000 and the Selectivity ratio (HEK293 [26]) was 1000.

CN1CCN(c2ccc3c(N)cccc3n2)CC1 gave a Ki [1] of 204 nM.

CN1CCN(c2nc(N(C)C)c3cc(Cl)ccc3n2)CC1 showed a Ki [1] of 6.61 nM.

CN1CCN(c2nc3ccccc3c(=O)[nH]2)CC1 was tested, and the Ki [1] was 46.8 nM.

With CN1CCN(c2cc(N)c3ccccc3n2)CC1 the Ki [1] was 1.45 nM.

Compound CN1CCN(c2cc3ccccc3cn2)CC1 has a Ki [1] of 1.62 nM.

CNc1nc(N2CCN(C)CC2)cc2ccccc12 gave a Ki [1] of 5.89 nM.

With CNc1nc(N2CCN(C)CC2)nc2ccc(Cl)cc12 the Ki [1] was 1.12 nM.

CNc1nc(N2CC[C@H](N)C2)nc2ccc(Cl)cc12 gave a Ki [1] of 2340 nM.

Compound CN1CCN(c2nc(NCc3ccccc3)c3cc(Cl)ccc3n2)CC1 has a Ki [1] of 13.8 nM.

For CNc1nc(N2CCCN(C)CC2)nc2ccc(Cl)cc12, the Ki [1] was 18.2 nM.

CC(C)Nc1nc(N2CCN(C)CC2)nc2ccc(Cl)cc12 was tested, and the Ki [1] was 166 nM.

CN1CCN(c2nc(NCCc3ccccc3)c3cc(Cl)ccc3n2)CC1 showed a Ki [1] of 79.4 nM.

Work on CN1CCN(c2nc(NCC3CCCCC3)c3cc(Cl)ccc3n2)CC1 yielded a Ki [1] of 16600 nM.

In the case of CN1CCN(c2nc(NCc3ccoc3)c3cc(Cl)ccc3n2)CC1, the Ki [1] is reported as 2.82 nM.

In the case of CN1CCN(c2ccc3ccccc3c2)CC1, the Ki [1] is reported as 537 nM.

In the case of CN1CCN(c2cnc3ccccc3c2)CC1, the Ki [1] is reported as 407 nM.

CN1CCN(c2ccc3cccc(N)c3n2)CC1 showed a Ki [1] of 331 nM.

With CN1CCN(c2ncc3cc(Cl)ccc3n2)CC1 the Ki [1] was 7.41 nM.

CNc1nc(N2CCN(C)CC2)nc2ccccc12 gave a Ki [1] of 2.95 nM.

CN1CCN(c2ncc3ccccc3n2)CC1 was tested, and the Ki [1] was 1.35 nM.

Work on CN1CCN(c2nc(NCCO)c3cc(Cl)ccc3n2)CC1 yielded a Ki [1] of 14.8 nM.

Compound CN1CCN(c2nc(NCc3ccc(N)cc3)c3cc(Cl)ccc3n2)CC1 has a Ki [1] of 2.69 nM.
